Measured values reported in publication PMC10733988 (ACS Omega, 2023).

Columns and labels:
Recombinant human MAO-A = target: T1, Recombinant human MAO-A (Homo sapiens, UniProt P21397); test: MAO-A inhibition enzyme assay; format: biochemical; conditions: for remaining activity at 10 µM: read-out: residual activities at 10 μM (%) MAO-A
T1 sequence (P21397 1-527): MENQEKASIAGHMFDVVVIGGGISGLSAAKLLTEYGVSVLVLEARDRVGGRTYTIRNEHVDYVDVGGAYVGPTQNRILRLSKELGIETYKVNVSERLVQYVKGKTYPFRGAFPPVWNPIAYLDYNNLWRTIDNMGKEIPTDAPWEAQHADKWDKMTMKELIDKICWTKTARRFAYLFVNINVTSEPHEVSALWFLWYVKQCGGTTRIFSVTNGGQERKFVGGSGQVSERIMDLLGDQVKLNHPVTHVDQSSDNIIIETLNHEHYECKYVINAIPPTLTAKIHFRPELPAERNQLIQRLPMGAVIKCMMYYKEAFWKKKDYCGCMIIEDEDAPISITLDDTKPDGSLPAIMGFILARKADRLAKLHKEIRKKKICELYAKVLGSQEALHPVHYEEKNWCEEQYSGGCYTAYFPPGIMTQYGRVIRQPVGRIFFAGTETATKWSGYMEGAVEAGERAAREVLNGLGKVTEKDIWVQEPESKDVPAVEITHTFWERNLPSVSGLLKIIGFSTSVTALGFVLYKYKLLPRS

Recombinant human MAO-B [1] = target: T2, Recombinant human MAO-B (Homo sapiens, UniProt P27338); test: MAO-B inhibition enzyme assay; format: biochemical; conditions: for remaining activity at 10 µM: read-out: residual activities at 10 μM (%) MAO-B; for SI (selectivity index): IC50 for MAO-A / IC50 for MAO-B
T2 sequence (P27338 1-520): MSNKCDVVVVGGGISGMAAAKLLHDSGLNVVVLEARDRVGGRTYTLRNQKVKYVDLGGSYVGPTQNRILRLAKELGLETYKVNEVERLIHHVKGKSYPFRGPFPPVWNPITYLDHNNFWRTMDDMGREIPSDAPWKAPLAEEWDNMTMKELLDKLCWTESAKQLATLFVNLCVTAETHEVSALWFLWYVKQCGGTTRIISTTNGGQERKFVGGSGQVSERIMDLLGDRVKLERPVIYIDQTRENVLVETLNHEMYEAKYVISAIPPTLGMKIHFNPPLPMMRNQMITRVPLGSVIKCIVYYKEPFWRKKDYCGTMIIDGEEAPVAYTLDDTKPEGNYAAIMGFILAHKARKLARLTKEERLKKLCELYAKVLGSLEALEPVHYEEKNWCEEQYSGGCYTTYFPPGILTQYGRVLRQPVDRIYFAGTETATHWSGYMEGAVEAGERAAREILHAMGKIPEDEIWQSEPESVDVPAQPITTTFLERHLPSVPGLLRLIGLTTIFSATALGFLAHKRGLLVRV

Recombinant human MAO-B [2] = target: T2, Recombinant human MAO-B; test: Reversibility of MAO-B inhibition by dialysis; format: biochemical; conditions: dialysis method
BBB permeability assay = format: in vitro ADME; conditions: for Papp / prediction (BBB permeation): PAMPA; for prediction (BBB permeation): class from Pe
Summary of the method: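 Passive BBB permeation is estimated with a non-cell PAMPA: a filter membrane (0.45 µm pore, 125 µm thick) soaked in n-dodecane sits between donor and acceptor wells. Test compound stocks (10 mM in DMSO, kept at 0 °C) are diluted in buffer to final 1, 0.1 and 0.01 mM, with DMSO below 1% (v/v). Pe is calculated from donor and receptor absorbance, filter area (0.45 cm²), compartment volumes and time.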

Recombinant human MAO-B [3] = target: T2, Recombinant human MAO-B; test: MAO-B enzyme kinetics; format: biochemical; conditions: for type of MAO-B inhibition: Lineweaver-Burk plot
Summary of the method: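 Recombinant human MAO-B in 50 mM sodium phosphate (pH 7.2), 25 °C, 30 min. Benzylamine was the substrate, tested at five concentrations, and product formation was followed continuously as absorbance change at 250 nm. Reactions were started by adding substrate to the enzyme mixture, with three inhibitor conditions per test compound. Inhibition type came from Lineweaver–Burk plots and Ki from secondary plots.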

O=C(NN=Cc1ccc(Cl)cc1)c1ccccc1 [ACH1]
IC50 (Recombinant human MAO-A): > 40 µM | remaining activity at 10 µM (Recombinant human MAO-A): 96 ± 8.49% | IC50 (Recombinant human MAO-B [1]): 0.36 ± 0.04 µM | remaining activity at 10 µM (Recombinant human MAO-B [1]): 10.7 ± 2.52%

O=C(NN=Cc1ccc(Br)cc1)c1ccccc1 [ACH2]
IC50 (Recombinant human MAO-A): > 40 µM | remaining activity at 10 µM (Recombinant human MAO-A): 131 ± 2.9% | IC50 (Recombinant human MAO-B [1]): 1.65 ± 0.21 µM | remaining activity at 10 µM (Recombinant human MAO-B [1]): 30.2 ± 0.95%

O=C(NN=Cc1ccc(F)cc1)c1ccccc1 [ACH3]
IC50 (Recombinant human MAO-A): > 40 µM | remaining activity at 10 µM (Recombinant human MAO-A): 109 ± 7.07% | IC50 (Recombinant human MAO-B [1]): 0.22 ± 0.02 µM | remaining activity at 10 µM (Recombinant human MAO-B [1]): 7.08 ± 1.25%

O=C(NN=Cc1ccc(Cl)cc1)c1ccc(Cl)cc1 [ACH4]
IC50 (Recombinant human MAO-A): > 40 µM | remaining activity at 10 µM (Recombinant human MAO-A): 92.1 ± 1.86% | IC50 (Recombinant human MAO-B [1]): 0.37 ± 0.006 µM | SI (selectivity index) (Recombinant human MAO-B [1]): > 108.11 | remaining activity at 10 µM (Recombinant human MAO-B [1]): 20.2 ± 1.68%

O=C(NN=Cc1ccc(Br)cc1)c1ccc(Cl)cc1 [ACH5]
IC50 (Recombinant human MAO-A): > 40 µM | remaining activity at 10 µM (Recombinant human MAO-A): 70.6 ± 4.16% | IC50 (Recombinant human MAO-B [1]): 1.54 ± 0.04 µM | SI (selectivity index) (Recombinant human MAO-B [1]): > 25.97 | remaining activity at 10 µM (Recombinant human MAO-B [1]): 35.8 ± 1.88%

O=C(NN=Cc1ccc(F)cc1)c1ccc(Cl)cc1 [ACH6]
IC50 (Recombinant human MAO-A): > 40 µM | remaining activity at 10 µM (Recombinant human MAO-A): 117 ± 1.86% | IC50 (Recombinant human MAO-B [1]): 8 ± 0.037 µM | SI (selectivity index) (Recombinant human MAO-B [1]): > 5.00 | remaining activity at 10 µM (Recombinant human MAO-B [1]): 46.4 ± 1.68%

O=C(NN=Cc1ccccc1)c1ccc(Cl)cc1 [ACH7]
IC50 (Recombinant human MAO-A): > 40 µM | remaining activity at 10 µM (Recombinant human MAO-A): 127 ± 3.48% | IC50 (Recombinant human MAO-B [1]): 12.8 ± 0.026 µM | SI (selectivity index) (Recombinant human MAO-B [1]): > 3.13 | remaining activity at 10 µM (Recombinant human MAO-B [1]): 43.5 ± 4.56%

O=C(NN=Cc1ccc(Cl)cc1)c1ccc(Br)cc1 [ACH8]
IC50 (Recombinant human MAO-A): 20.2 ± 0.57 µM | remaining activity at 10 µM (Recombinant human MAO-A): 59.6 ± 3.12% | IC50 (Recombinant human MAO-B [1]): 0.2 ± 0.09 µM | SI (selectivity index) (Recombinant human MAO-B [1]): 101.10 | remaining activity at 10 µM (Recombinant human MAO-B [1]): 18.3 ± 3.45%

O=C(NN=Cc1ccc(Br)cc1)c1ccc(Br)cc1 [ACH9]
IC50 (Recombinant human MAO-A): > 40 µM | remaining activity at 10 µM (Recombinant human MAO-A): 101 ± 1.86% | IC50 (Recombinant human MAO-B [1]): > 40 µM | remaining activity at 10 µM (Recombinant human MAO-B [1]): 98.2%

O=C(NN=Cc1ccc(F)cc1)c1ccc(Br)cc1 [ACH10]
reversibility of MAO-B inhibition (Recombinant human MAO-B [2]): reversible inhibitors of MAO-B | IC50 (Recombinant human MAO-A): 23.4 ± 0.56 µM | remaining activity at 10 µM (Recombinant human MAO-A): 61.8 ± 6.24% | IC50 (Recombinant human MAO-B [1]): 0.14 ± 0.011 µM | SI (selectivity index) (Recombinant human MAO-B [1]): 167.29 | remaining activity at 10 µM (Recombinant human MAO-B [1]): 11.7 ± 1.42% | Papp (BBB permeability assay): 5.12 ×10⁻⁶ cm/s | prediction (BBB permeation) (BBB permeability assay): CNS+ (Pe > 4.00 × 10^–6 cm/s: CNS+ (high permeation)) | Ki (Recombinant human MAO-B [3]): 0.097 ± 0.0021 µM | type of MAO-B inhibition (Recombinant human MAO-B [3]): competitive MAO-B inhibitors

O=C(NN=Cc1ccccc1)c1ccc(Br)cc1 [ACH11]
IC50 (Recombinant human MAO-A): > 40 µM | remaining activity at 10 µM (Recombinant human MAO-A): 102 ± 4.64% | IC50 (Recombinant human MAO-B [1]): 5.2 ± 0.056 µM | SI (selectivity index) (Recombinant human MAO-B [1]): > 7.69 | remaining activity at 10 µM (Recombinant human MAO-B [1]): 39 ± 5.61%

O=C(NN=Cc1ccc(Cl)cc1)c1ccc(F)cc1 [ACH12]
IC50 (Recombinant human MAO-A): 4.85 ± 0.83 µM | remaining activity at 10 µM (Recombinant human MAO-A): 37.6 ± 2.24% | IC50 (Recombinant human MAO-B [1]): 5.6 ± 0.1 µM | SI (selectivity index) (Recombinant human MAO-B [1]): 0.87 | remaining activity at 10 µM (Recombinant human MAO-B [1]): 33.8%

O=C(NN=Cc1ccc(Br)cc1)c1ccc(F)cc1 [ACH13]
IC50 (Recombinant human MAO-A): 11.6 ± 0.07 µM | remaining activity at 10 µM (Recombinant human MAO-A): 38.5 ± 5.44% | IC50 (Recombinant human MAO-B [1]): 0.18 ± 0.01 µM | SI (selectivity index) (Recombinant human MAO-B [1]): 64.44 | remaining activity at 10 µM (Recombinant human MAO-B [1]): -50.9%

O=C(NN=Cc1ccc(F)cc1)c1ccc(F)cc1 [ACH14]
reversibility of MAO-B inhibition (Recombinant human MAO-B [2]): reversible inhibitors of MAO-B | IC50 (Recombinant human MAO-A): 19.6 ± 1.41 µM | remaining activity at 10 µM (Recombinant human MAO-A): 63.8 ± 1.76% | IC50 (Recombinant human MAO-B [1]): 0.15 ± 0.02 µM | SI (selectivity index) (Recombinant human MAO-B [1]): 130.47 | remaining activity at 10 µM (Recombinant human MAO-B [1]): -14.4% | Papp (BBB permeability assay): 4.98 ×10⁻⁶ cm/s | prediction (BBB permeation) (BBB permeability assay): CNS+ (Pe > 4.00 × 10^–6 cm/s: CNS+ (high permeation)) | Ki (Recombinant human MAO-B [3]): 0.1 ± 0.038 µM | type of MAO-B inhibition (Recombinant human MAO-B [3]): competitive MAO-B inhibitors

C#CCN(C)[C@H](C)Cc1ccccc1 [selegiline, reference compound]
Pe (cm/s) (BBB permeability assay; PAMPA effective permeability): 5.69 ± 0.04 cm/s | prediction (BBB permeation) (BBB permeability assay): CNS+ (Pe > 4.00 × 10^–6 cm/s: CNS+ (high permeation))
